Reference: ChEMBL document CHEMBL4513216, “Probing the Open Global Health Chemical Diversity Library for Multistage-Active Starting Points for Next-Generation Antimalarials” (ACS Infect Dis, 2020)

Assay: Toxicity liver stage against HepG2, at 10uM
Type: cell-based
Design: test concentration 10 uM, cell line HepG2-A16-CD81EGFP
Conditions: human, HepG2-A16-CD81EGFP cells; read-out: INHIBITION
Outline: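 Uninfected HepG2-A16-CD81EGFP cells, 3 × 10^3 per well, 1536-well, plated on prespotted compound at 10 μM final, parasite-free screening media added to match infected plates; puromycin 10 μM positive, DMSO 0.5% negative; run in parallel with 48 h PbLuc assay at 37 °C, 5% CO2; viability by CellTiter-Glo luminescence, normalized to controls.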

Row | Compound | cytotoxicity at 10 µM
1 | NCC(c1cccnc1)N1CCOCC1 (centres undefined) | 4.32%
2 | CC1(C)[C@H](Cc2cc(CN3CCOCC3)on2)C[C@@H]1NC(=O)C1CCC1 | -6.67%
3 | CS(=O)(=O)N1CCN2C(=O)N(C3CCCCC3)C[C@H]2C1 | 7.77%
4 | CN(C)[C@H]1C[C@@H](Cc2cc(-c3ccc(F)cc3)on2)C1(C)C | -12.3%
5 | COCC(=O)NC[C@H]1C[C@@H]2CCN1C[C@@H]2CN1CCc2ccccc2C1 | -1.33%
6 | Cc1ccc(NC(=O)c2ccc(N3CCCCC3)nn2)c(Cl)c1 | -10.7%
7 | Cc1cc(=O)[nH]c(-n2nc(C)c(CCC(=O)NCC(C)C)c2C)n1 | 2.28%
8 | O=C(NCC1(O)CCOc2ccccc21)Nc1ccc2c(c1)OCO2 (centres undefined) | -5.12%
9 | Cn1cc(C(=O)Nc2ccc(CC(=O)NC3CC3)cc2)nn1 | -7.42%
10 | CC(C)N1CCc2ncn(C(C)C)c2C1C(=O)N1CCN(C)CC1 (centres undefined) | -0.849%
11 | CC1N(CC2CC2)C(=O)COC12CCN(C(=O)c1ccno1)CC2 (centres undefined) | 0.104%
12 | CC(=O)Nc1sc2c(c1C(=O)O)CCc1ccccc1-2 | 0.513%
13 | CCn1c(Nc2ccccc2OC)nc2c(C)nn(C)c2c1=O | 15.8%
14 | Cc1cc(C)nc(N2CCC(Cn3cc(C(N)=O)cn3)CC2)n1 | 3.65%
15 | Cc1nc(C2CCN(S(C)(=O)=O)CC2)nc(N2CCCC2)c1C | 4.48%
16 | Cc1nc(C2CCCN2C(=O)Cc2cccc(F)c2)nc(O)c1C (centres undefined) | -26.9%
17 | CCc1ncc(CN2CCN(CCOC)CC2)cn1 | -21.7%
18 | Cc1ccccc1S(=O)(=O)N1CCC(c2[nH]ncc2C)C1 (centres undefined) | -21.1%
19 | Cc1cc(-c2cnc(N3CCC(O)CC3)nc2-c2cccnc2C)on1 | -25.2%
20 | Cc1cc2c(=O)n3c(nc2s1)CCN(C(=O)c1ccnn1C(C)C)CC3 | -6.46%
21 | COCCN(C(=O)c1cnccn1)c1nc2c(s1)CCc1c-2cnn1C | -24.3%
22 | Cc1cc(C)c(CNC(=O)N2CCCN(C(=O)C(C)C)CC2)c(C)c1 | 12.3%
23 | CC(OCC1CC1)C(=O)NCc1cccc(CN2CCCC2=O)c1 (centres undefined) | 3.05%
24 | O=C(C1CCOc2ccccc21)N1CCOc2cccc(F)c21 (centres undefined) | 4.52%
25 | Cc1nc(-c2ccccc2)sc1C(=O)N(C1CC1)C1CC(=O)NC1=O (centres undefined) | 2.78%
26 | Cc1c(C(=O)OCC2CC(=O)N(c3ccccc3)C2)cnn1C(C)C (centres undefined) | -3.52%
27 | Cc1cc(CNC2CCc3nc(C(C)C)nn3C2)on1 (centres undefined) | 7.61%

Row | Compound | cytotoxicity at 10 µM
28 | Cc1cc(F)ccc1CCNC(=O)NCC(C)N1CCOCC1 (centres undefined) | -1.35%
29 | CCC(NCc1ccccn1)c1ccccc1OCC(=O)NC (centres undefined) | 11.3%
30 | O=C(c1[nH]c2ccc(Cl)cc2c1Cl)N1CCC2(CC1)OCCO2 | 23.5%
31 | CCN(CC)S(=O)(=O)CCNc1ncnc2cc(F)c(F)cc12 | 25.9%
32 | COc1c(CNCCC(=O)Nc2cccc(C)n2)c(C)nn1C | 12.6%
33 | Cc1cccc(-c2nc(C)nn2CN2CCC3(CC2)OCCO3)c1 | -13.8%
34 | Cc1nc(C(=O)N2CC[C@@]3(C[C@H](NS(C)(=O)=O)CCO3)C2)cs1 | -72.9%
35 | CC(C)CN1C(=O)CO[C@@H]2CN(C(=O)C3CCOCC3)C[C@H]21 | -88.1%
36 | CC(C)N1CCO[C@H]2CN(C(=O)c3ccncc3)C[C@H]21 | -74.3%
37 | COc1cccc(N2CCN(Cc3cc(C)cc(F)c3)CC2=O)c1 | 25.9%
38 | CC(NC(=O)CCCn1cnc2ccccc2c1=O)c1ncn[nH]1 (centres undefined) | -4.31%
39 | Cc1cnccc1N1CCCN(C(=O)CCn2ccnc2C)CC1 | -6.32%
40 | CN(C)S(=O)(=O)N1CC[C@]2(O)CCN(c3nc4ccccc4s3)C[C@@H]2C1 | -1.82%
41 | Cc1oc(-c2cccc(F)c2F)nc1CN(C)CCO | -9.49%
42 | Cc1ccc(NC(=O)[C@H]2C[C@H](C(=O)O)CN(CC(C)C)C2)cn1 | 9.9%
43 | Cn1nc(C(C)(C)C)cc1NC(=O)Cn1ccnc1 | 1.5%
44 | Cc1n[nH]c(C)c1CN(C)C(C(=O)O)c1ccc2c(c1)OCO2 (centres undefined) | 6.86%
45 | COCCCN(C)[C@@H]1c2ccccc2C2(CCNCC2)[C@H]1O | 1.73%
46 | Cc1ccc(CN2CCN(c3ccc(F)cn3)CC2=O)cc1C | -4.4%
47 | Cc1nn(C)c2ncnc(N3CCCC(C)(O)C3)c12 (centres undefined) | 0.541%
48 | CC(C(=O)N1CCCN(c2ncccc2C#N)CC1)n1cncn1 (centres undefined) | -6.54%
49 | CNC(=O)C1CCN(C(=O)NCc2ccc(-c3ccn[nH]3)cc2)CC1 | -4.22%
50 | Cc1cc(C)cc(C2(C(=O)NCC3CCN(CC(F)(F)F)C3)CC2)c1 (centres undefined) | -1.62%
51 | COc1c(CNC2CCc3ccccc32)c(C(C)C)nn1C (centres undefined) | 0.441%
52 | COc1c(CNCCNC(=O)c2ccc(C)c(F)c2)c(C)nn1C | -3.33%
53 | CCOC1CCCN(C(=O)c2nn(-c3ccccc3F)cc2O)C1 (centres undefined) | -4.62%
54 | CC(C)n1ncc2cc(NC(=O)N3CCSCC3)cnc21 | -5.07%

Row | Compound | cytotoxicity at 10 µM
55 | Cc1cnn(CC2CN(Cc3nc(C)c(C)o3)CCO2)c1 (centres undefined) | -3.88%
56 | Cc1cnn(CC2CN(Cc3nc(C4CC4)no3)CCO2)c1 (centres undefined) | -4.26%
57 | Cc1nnc2n1CCN(C(C(=O)N1CCCCC1)c1ccccc1)C2 (centres undefined) | -5.83%
58 | Cc1ccsc1CNC(=O)N1CCC(Cc2cnn(C)c2)C1 (centres undefined) | -6.6%
59 | CCNc1cc2c(nn1)CCN(C(=O)C1CCc3ccccc31)C2 (centres undefined) | 0.169%
60 | COc1ccccc1C(C)NC(=O)N1CCC(n2cncn2)CC1 (centres undefined) | 2.85%
61 | CCOc1ccc(C(=O)N2CCCS2(=O)=O)cc1OC | -7.42%
62 | CN(C)CC1CN(Cc2coc(-c3cccc(F)c3)n2)CCO1 (centres undefined) | -17.2%
63 | Cc1cc(C)n(CC2CCCN2CCC(=O)Nc2cc(C)on2)n1 (centres undefined) | 1.44%
64 | Cc1noc(C)c1CN(C)C(=O)c1ccc(NC2CC2)nc1 | -4.94%
65 | Cn1nccc1C1CCN(Cc2csc(-c3ncccn3)n2)CC1 | -1.91%
66 | CCn1ccnc1CN1CCN(c2cc(C)nc(C3CCCN3)c2)CC1 (centres undefined) | 2.19%
67 | COc1ccc(C2(NCc3c(C)nc4c(C)cccn34)CCCC2)cc1 | 3.79%
68 | O=C1CC(c2ccncc2)C2(CCN(C(=O)c3cccc(F)c3)CC2)N1 (centres undefined) | -74.4%
69 | CCN1CCN(C)C2(CCN(Cc3cccc(C)n3)CC2)C1=O | 2%
70 | CCN1CC[C@@]2(C(=O)N3CCOCC3)CCN(C(=O)CC(C)C)CC[C@@H]12 | 3.56%
71 | CCN1CC[C@@]2(C(=O)N(C)C)CCN(C(=O)Cc3ccccc3)CC[C@@H]12 | 4.65%
72 | CN(C)Cc1cnc2n1CCN(C(=O)Cc1ccsc1)CC2 | -3.95%
73 | COC[C@H]1CN(CC2CC2)C(=O)[C@@H]2CCN(Cc3ccoc3)CC[C@H]12 | -2.05%
74 | Cn1nc(CN2CCCCC2)c2c1CN(Cc1ccoc1)C2 | -0.449%
75 | CN(Cc1ccccn1)C(=O)[C@H]1CO[C@H]2CCN(CC3CC3)C[C@H]2C1 | -105%
76 | CN(Cc1ccco1)Cc1cnc2n1CCN(c1ccccn1)CC2 | -0.48%
77 | O=C(Cc1ccccc1)N1Cc2nccn2CC(CN2CCCC2)C1 (centres undefined) | -101%
78 | Cn1cc(CN2CCCC3(CCN(C(=O)c4ccccn4)C3)C2)cn1 (centres undefined) | -66.9%
79 | CN(C)CCCC(=O)N1C[C@@H]2CC[C@H]1CN(Cc1ccccc1)C2 | -5.39%
